Experimental data: ChEMBL document CHEMBL3271978, “Synthesis and some pharmacological properties of [4-homoserine]oxytocin” (J Med Chem, 1977)
Positions of bridges follow the written chain, without caps; N, C: chain ends. Non-standard residues stand in square brackets, D forms with d. Residues, ends and D or L forms follow the SMILES beside them. hSer = N[C@@H](CCO)C(=O)O

Key:
[1] = Oxytocic potency in rat uterus; format: functional
Procedure, shortened: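 Isolated rat uterus suspended in bath solution without Mg2+; oxytocic activity assayed against USP posterior pituitary reference standard.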

[2] = Oxytocic potency in rat uterus in presence of 0.5 mM Mg2+; format: functional
Procedure, shortened: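 Isolated rat uterus suspended in solution containing 0.5 mM Mg2+; oxytocic activity assayed against USP posterior pituitary reference standard.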

[3] = Ratio of oxytocic potency in rat uterus to vasopressor activity in phenoxybenzamine-treated rat under urethane anesthesia
[4] = tested on: Rattus norvegicus; assay: Oxytocic activity in iv dosed lactating rat anesthetized with pentobarbital assessed as milk ejection; format: functional
Procedure, shortened: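 Lactating rats anesthetized with pentobarbital received peptide by intravenous injection; milk-ejection response measured relative to USP posterior pituitary reference standard.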

[5] = species on record: Rattus norvegicus; assay: Vasopressor activity in phenoxybenzamine-treated rat under urethane anesthesia; format: ADME, organism-based; settings: in vivo
Procedure, shortened: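 Rats pretreated with phenoxybenzamine, under urethane anesthesia; pressor response assayed against USP posterior pituitary reference standard.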

[6] = tested on: Rattus norvegicus; assay: Antidiuretic activity in iv dosed hydrated rat anesthetized with ethanol; format: ADME, organism-based, Urine; settings: in vivo
[7] = Ratio of oxytocic potency in rat uterus to antidiuretic activity in iv dosed hydrated rat anesthetized with ethanol

| Activity [5] [U/mg] | Activity [6] [U/mg] | SMILES | Activity [1] [U/mg] | Activity [2] [U/mg] | Ratio [3] | Activity [4] [U/mg] | Ratio [7] |
| --- | --- | --- | --- | --- | --- | --- | --- |
| 0.12 | 0.044 | CC[C@H](C)[C@@H]1NC(=O)[C@H](Cc2ccc(O)cc2)NC(=O)[C@@H](N)CSSC[C@@H](C(=O)N2CCC[C@H]2C(=O)N[C@@H](CC(C)C)C(=O)NCC(N)=O)NC(=O)[C@H](CC(N)=O)NC(=O)[C@H](CC(N)=O)NC1=O (H-CYINNCPLG-NH2; disulfide 1-6) | 108 | 490 | 823 | 300 | 929 |
| 0.028 | 0.06 | CC[C@H](C)[C@@H]1NC(=O)[C@H](Cc2ccc(O)cc2)NC(=O)[C@@H](N)CSSC[C@@H](C(=O)N2CCC[C@H]2C(=O)N[C@@H](CC(C)C)C(=O)NCC(N)=O)NC(=O)[C@H](CC(N)=O)NC(=O)[C@H](CO)NC1=O (H-CYISNCPLG-NH2; disulfide 1-6) | 148 | 331 | >1950 | 255 | 80 |
| 0.43 | 1.8 | CC[C@H](C)[C@@H]1NC(=O)[C@H](Cc2ccc(O)cc2)NC(=O)[C@@H](N)CSSC[C@@H](C(=O)N2CCC[C@H]2C(=O)N[C@@H](CC(C)C)C(=O)NCC(N)=O)NC(=O)[C@H](CC(N)=O)NC(=O)[C@H]([C@@H](C)O)NC1=O (H-CYITNCPLG-NH2; disulfide 1-6) | 923 | 719 | 2150 | 543 | 510 |
| 0.021 | 0.24 | CC[C@H](C)[C@@H]1NC(=O)[C@H](Cc2ccc(O)cc2)NC(=O)[C@@H](N)CSSC[C@@H](C(=O)N2CCC[C@H]2C(=O)N[C@@H](CC(C)C)C(=O)NCC(N)=O)NC(=O)[C@H](CC(N)=O)NC(=O)[C@H](CCO)NC1=O (H-CYI[hSer]NCPLG-NH2; disulfide 1-6) | 125 | 380 | 5950 | 357 | 520 |
| – | 4 | CC[C@H](C)[C@@H]1NC(=O)[C@H](Cc2ccc(O)cc2)NC(=O)[C@@H](N)CSSC[C@@H](C(=O)N2CCC[C@H]2C(=O)N[C@@H](CC(C)C)C(=O)NCC(N)=O)NC(=O)[C@H](CC(N)=O)NC(=O)[C@H](CCC(N)=O)NC1=O [OXYTOCIN] | 520 | 486 | – | 474 | – |
